Assay results: ChEMBL document CHEMBL3414496, “Synthesis and biological evaluation of novel 2-heteroarylimino-1,3-thiazolidin-4-ones as potential anti-tumor agents” (Eur J Med Chem, 2015)
The source made the active and inactive calls. The calls are words filed in the database; no cut-off is given here.

Legend:
HT-29 [1] = assay: Induction of cell cycle arrest in human HT-29 cells assessed as accumulation at S phase by propidium iodide staining based flow cytometry (reference value: 23.9 +/- 0.3%); format: functional
HT-29 [2] = assay: Induction of ROS generation in human HT-29 cells at cytotoxic IC50 level after 1 hr by DCF-DA staining based fluorescence assay; format: functional, cell-based
Summary of the method: (§1)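 HT29 cells treated two days after seeding, then loaded with 50 µM DCF-DA for 15 min at 37°C. Cells trypsinized, washed and resuspended in PBS, and 30 000 cells/sample read by flow cytometry (FL-1). Expressed as % of DMSO-treated cells; […] for 1 h served as positive control. Triplicates from three independent experiments.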

HT-29 [3] = assay: Induction of ROS generation in human HT-29 cells at cytotoxic IC50 level after 6 hrs by DCF-DA staining based fluorescence assay; format: functional, cell-based; summary of the method: as §1
HT-29 [4] = assay: Induction of GCL expression in human HT-29 cells at 3.8 uM after 4 hrs by Western blotting method; format: functional
Summary of the method: (§2)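 HT29 whole-cell lysates in Hepes/KOH pH 7.5 with EDTA, KCl, NP40, DTT, protease inhibitors; 50 µg protein on 10–15% SDS-PAGE, nitrocellulose, overnight 4°C primary antibody (GCL 1:500, HO-1 1:1000), HRP secondary, chemiluminescence. Bands normalized to GAPDH (1:10 000), DMSO ratio set at 1.00; representative of three independent experiments.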

HT-29 [5] = assay: Induction of GCL expression in human HT-29 cells at 3.8 uM after 24 hrs by Western blotting method; format: functional; summary of the method: as §2
HT-29 [6] = assay: Induction of NQO1 expression in human HT-29 cells at 3.8 uM after 4 hrs by Western blotting method; format: functional
Summary of the method: (§3)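 Whole-cell lysates from treated HT29 cells in pH 7.5 Hepes/KOH buffer with EDTA, KCl, Igepal, DTT and protease inhibitors. 50 µg protein run on 10-15% SDS-PAGE and transferred to nitrocellulose. Probed overnight at 4°C with anti-HO-1 (1:1 000), anti-NQO1 (1:1 000) or anti-GCL (1:500), then HRP secondary for 45 min and chemiluminescence. Bands normalized to GAPDH (1:10 000), with the DMSO ratio set to 1.00. Representative of three experiments.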

HT-29 [7] = assay: Reduction in cell viability of human HT-29 cells assessed as reduction in living cell level at cytotoxic IC50 level after 24 to 48 hrs by DCF-DA and propidium iodide staining based flow cytometry; format: functional
Summary of the method: (§4)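 HT29 cells treated two days after seeding, then loaded together with 50 µM DCF-DA and 25 µg/mL propidium iodide for 15 min at 37°C. Cells trypsinised, washed and resuspended in PBS; 30 000 cells per sample read by flow cytometry (FL-1, FL-3). Viable cells (PI-negative, DCF-positive) given as % of total events. Triplicates, two independent experiments.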

HT-29 [8] = assay: Induction of cell cycle arrest in human HT-29 cells assessed as accumulation at G0/G1 phase by propidium iodide staining based flow cytometry (reference value: 67.7 +/- 0.5%); format: functional
HT-29 [9] = assay: Induction of cell cycle arrest in human HT-29 cells assessed as accumulation at G2/M phase by propidium iodide staining based flow cytometry (reference value: 11.3 +/- 1%); format: functional
HT-29 [10] = assay: Induction of HO1 expression in human HT-29 cells at 2.5 uM after 2 hrs by Western blotting method; format: functional; summary of the method: as §2
HT-29 [11] = assay: Induction of HO1 expression in human HT-29 cells at 2.5 uM after 4 hrs by Western blotting method; format: functional; summary of the method: as §2
HT-29 [12] = assay: Induction of HO1 expression in human HT-29 cells at 2.5 uM after 6 hrs by Western blotting method; format: functional; summary of the method: as §2
HT-29 [13] = assay: Induction of HO1 expression in human HT-29 cells at 2.5 uM after 24 hrs by Western blotting method; format: functional; summary of the method: as §2
HT-29 [14] = assay: Induction of GCL expression in human HT-29 cells at 2.5 uM after 2 hrs by Western blotting method; format: functional; summary of the method: as §2
HT-29 [15] = assay: Induction of GCL expression in human HT-29 cells at 2.5 uM after 4 hrs by Western blotting method; format: functional; summary of the method: as §2
HT-29 [16] = assay: Induction of GCL expression in human HT-29 cells at 2.5 uM after 6 hrs by Western blotting method; format: functional; summary of the method: as §2
HT-29 [17] = assay: Induction of GCL expression in human HT-29 cells at 2.5 uM after 24 hrs by Western blotting method; format: functional; summary of the method: as §2
HT-29 [18] = assay: Induction of NQO1 expression in human HT-29 cells at 2.5 uM after 2 hrs by Western blotting method; format: functional; summary of the method: as §3
HT-29 [19] = assay: Induction of NQO1 expression in human HT-29 cells at 2.5 uM after 4 hrs by Western blotting method; format: functional; summary of the method: as §3
HT-29 [20] = assay: Induction of NQO1 expression in human HT-29 cells at 2.5 uM after 6 hrs by Western blotting method; format: functional; summary of the method: as §3
HT-29 [21] = assay: Induction of NQO1 expression in human HT-29 cells at 2.5 uM after 24 hrs by Western blotting method; format: functional; summary of the method: as §3
HT-29 [22] = assay: Growth inhibition of human HT-29 cells at 2.5 uM after 3 days by trypan blue dye exclusion assay; format: functional; conditions: HT-29, 72 h, read-out: GI
Summary of the method: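 HT29 cells treated 48 h after seeding, dosed daily with daily medium change over three days; drug diluted in DMSO, controls 0.1% (v/v) DMSO. Cells trypsinized, mixed 1:1 with 0.04% trypan blue, live cells counted by hematimeter. Reported as mitotic index (treated/DMSO count); triplicates from two independent experiments.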

HT-29 [23] = assay: Reduction in cell growth of human HT-29 cells at 2.5 uM after 3 days by trypan blue dye exclusion assay; format: functional, cell-based
Summary of the method: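 HT29 cells treated daily from 48 h after seeding, over three days with daily medium changes, in 0.1% (v/v) DMSO vehicle. Cells trypsinised, mixed 1:1 with 0.04% trypan blue, and living cells counted by haemocytometer under microscope. Mitotic index is treated count relative to DMSO control. Triplicate determinations, two independent experiments, mean ± S.E.M.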

HT-29 [24] = assay: Reduction in cell viability of human HT-29 cells assessed as reduction in living cell level at 2.5 uM after 24 to 48 hrs by DCF-DA and propidium iodide staining based flow cytometry; format: functional; summary of the method: as §4
HT-29 [25] = assay: Induction of cell cycle arrest in human HT-29 cells assessed as accumulation at subG1 phase by propidium iodide staining based flow cytometry (reference value: 2.3 +/- 0.1%); format: functional
HT-29 [26] = assay: Induction of HO1 expression in human HT-29 cells at 1.5 uM after 4 hrs by Western blotting method; format: functional; summary of the method: as §2
HT-29 [27] = assay: Induction of GCL expression in human HT-29 cells at 1.5 uM after 24 hrs by Western blotting method; format: functional; summary of the method: as §2
HT-29 [28] = assay: Induction of NQO1 expression in human HT-29 cells at 1.5 uM after 2 hrs by Western blotting method; format: functional; summary of the method: as §3
HT-29 [29] = assay: Induction of NQO1 expression in human HT-29 cells at 1.5 uM after 4 hrs by Western blotting method; format: functional; summary of the method: as §3
HT-29 [30] = assay: Induction of GCL expression in human HT-29 cells at 6.4 uM after 4 hrs by Western blotting method; format: functional; summary of the method: as §2
HT-29 [31] = assay: Induction of HO1 expression in human HT-29 cells at 10 uM after 2 hrs by Western blotting method; format: functional; summary of the method: as §2
HT-29 [32] = assay: Induction of HO1 expression in human HT-29 cells at 10 uM after 4 hrs by Western blotting method; format: functional; summary of the method: as §2

SMILES	Activity (HT-29 [1]) [%]	Activity (HT-29 [2])	Activity (HT-29 [3])	inhibition (HT-29 [7])	Activity (HT-29 [8]) [%]	Activity (HT-29 [9]) [%]	fold change (FC) (HT-29 [10])	fold change (FC) (HT-29 [11])	fold change (FC) (HT-29 [12])	fold change (FC) (HT-29 [13])	fold change (FC) (HT-29 [14])	fold change (FC) (HT-29 [15])	fold change (FC) (HT-29 [16])	fold change (FC) (HT-29 [17])	fold change (FC) (HT-29 [18])	fold change (FC) (HT-29 [19])	fold change (FC) (HT-29 [20])	fold change (FC) (HT-29 [21])	inhibition of growth at 2.5 µM (HT-29 [22]) [%]	inhibition (HT-29 [23])	other results
COc1ccc(/C=C2\S/C(=N\c3csc(-c4ccc(Cl)cc4)c3)NC2=O)cc1	18.2	Active	inactive	Active																	fold change (FC) (HT-29 [4]): 1.49; fold change (FC) (HT-29 [5]): 1.55; fold change (FC) (HT-29 [6]): 0.87
COc1ccc(/C=C2\S/C(=N\c3nc(-c4ccc(Cl)cc4)cs3)NC2=O)cc1					58.7	24.1	1	1	1	1	1.06	0.87	0.86	0.98	1.07	0.85	0.96	0.85	90	Active	inhibition (HT-29 [24]): Active; Activity (HT-29 [25]): 20.9%
CN(C)c1ccc(/C=C2\S/C(=N\c3nc(-c4ccc(Cl)cc4)cs3)NC2=O)cc1					60.6	18.7	1	1	1	1	0.98	0.99	1.2	1.18	0.93	0.67	0.72	0.78	90	Active	inhibition (HT-29 [24]): Active; Activity (HT-29 [25]): 16.2%
CN(C)c1ccc(/C=C2\S/C(=N\c3csc(-c4ccc(Cl)cc4)c3)NC2=O)cc1	14.8			Active																	fold change (FC) (HT-29 [26]): 1; fold change (FC) (HT-29 [27]): 1.52; fold change (FC) (HT-29 [28]): 1.15; fold change (FC) (HT-29 [29]): 1.06
Cc1ccc(/C=C2\S/C(=N\c3csc(-c4ccc(Cl)cc4)c3)NC2=O)cc1	14.8			Active																	fold change (FC) (HT-29 [30]): 2.54
COc1ccc(/C=C2\S/C(=N\c3csc(-c4ccc(Cl)cc4)c3)NC2=O)cc1OC	11.3	Active	inactive	Active																	fold change (FC) (HT-29 [31]): 1; fold change (FC) (HT-29 [32]): 1
